The list is not random: actives were taken first. Their share in the collection is about 4.1%.
KCNQ1 act = potentiators or activators of human KCNQ1 potassium channel. hit rate 0.35% among 310,000. B-score at 10 µM. P51787. CHO-K1 KCNQ1, thallium flux FluxOR fluorescence; active compounds read high;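 active = fluorescence ratio B-score, a plate-corrected score, at least three library SD, with initial intensity B-score within 5 SD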
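Test system: CHO-K1 cells stably expressing KCNQ1 / Medium: assay buffer / Also added: depolarizing K+/Tl+ stimulus, K2SO4 and Tl2SO4 each 12.5 mM in 5x stock / Incubation: 90 min dye loading and 20 min compound exposure, both at room temperature / Signal: thallium influx via FluxOR fluorescence, kinetic imaging / Evaluation: B score of baseline-normalized fluorescence ratio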
KCNK9 block = human KCNK9 channel inhibition. hit rate 1.2% among 310,000. B-score at 10 µM. HEK293 KCNK9, FluxOR thallium flux fluorescence; active compounds read low. Q9NPC2;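 active = ratio B-score over 3 SD below the library mean, with starting fluorescence within 5 SD of its mean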;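 also: negative B-score means less thallium flux so channel inhibition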
KCNQ1 inh = human KCNQ1 channel inhibition. P51787. CHO-K1 KCNQ1, FluxOR thallium flux fluorescence; active compounds read high. B-score at 10 µM. hit rate 1.3% among 310,000;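 active = compounds whose thallium flux B-score, printed positive for inhibition, exceeds three library SD while starting fluorescence stays within three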;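 also: channel opened by potassium depolarization with thallium stimulus after 20 min compound exposure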
KCNK3 block = human KCNK3 channel inhibition, primary screen; O14649; CHO-KCNK3 thallium flux, FluxOR fluorescence; active compounds read low; B-score at 10 µM; hit rate 0.84% among 340,000;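 active = B-score under library mean minus 4 SD, starting fluorescence ratio at most library mean plus 5 SD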;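 also: more negative B-score means stronger inhibition of thallium flux through KCNK3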
KCC2 mod = KCC2 (human) Cl- transport modulation. Q9H2X9. hit rate 2.2% among 190,000. B-score of Tl+ flux slope (higher = more flux/activation; lower = inhibition) at 10 µM. KCC2 cells, thallium flux FluoZin-2 fluorescence;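 active = thallium flux slope and its plate-corrected score both differing from the plate sample mean at a set confidence after two filtering rounds, in either direction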;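 also: slope of fluorescence scaled to starting intensity during 10 to 20 s after thallium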
hERG protect = hERG (human) protection from proarrhythmic block | CHO-hERG, FluxOR thallium flux, dofetilide IC70 present | AID 1511 | activation (rescue from dofetilide block), less the hit threshold, % at 10 µM | hit rate 0.51% among 310,000 | Q12809;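 active = activation above the mean of controls blocked by dofetilide plus 5 SD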;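 also: thallium influx through hERG after potassium depolarization seen as dye fluorescence rise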
KCNK9 inh conf = human KCNK9 inhibitor confirmation. shares compounds with KCNK9 block. HEK293 KCNK9 cells, FluxOR thallium flux fluorescence. inhibition, % at 10 µM. hit rate 43% among 4,900;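 active = thallium signal inhibited by more than 5 SD of the compound-free buffer control wells, on both duplicate plates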;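 also: 0% = assay buffer control wells without compound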
Kir2-1 spec = selectivity of KCNK9 modulators against mouse Kir2.1. shares compounds with KCNK9 block. Kir2.1 cells, FluxOR thallium flux fluorescence. AID 492993. hit rate 4% among 4,900. inhibition, % at 10 µM;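 active = thallium signal drop more than 5 SD beyond the mean of the no-compound control wells, seen in both duplicate plates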;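 also: signal is fluorescence rise after thallium addition divided by baseline fluorescence; plate controls were assay buffer only for no effect and full block by chlorpromazine control for full effect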
KCNK9 uninduced = non-induced cell nonspecific activity of KCNK9 modulators; shares compounds with KCNK9 block; non-induced KCNK9-HEK293, FluxOR thallium flux; inhibition, % at 10 µM; hit rate 40% among 4,900;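 active = thallium signal drop beyond 5 SD of the untreated control mean, on both duplicate plates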;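 also: plate controls were buffer only IC0 wells for no effect and SID17386958 at its maximal inhibitory level for full effect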
* marks the source's active call; other numbers are inactive results; i = inactive; / = no result given.

SMILES | KCNQ1 act | KCNK9 block | KCNQ1 inh | KCNK3 block | KCC2 mod | hERG protect | KCNK9 inh conf | Kir2-1 spec | KCNK9 uninduced
COC(=O)C(CCSC)NS(=O)(=O)c1ccc(Cl)cc1 (stereo not given) | i | i | i | i | 0.64 | -11 | / | / | /
O=S(=O)(c1ccc(F)cc1)N1CCN(C(=S)NC2CC2)CC1 | / | / | / | i | / | / | / | / | /
COc1ccc2c(c1)C(SCC(=O)NCCc1ccccc1)CC(C)(C)O2 (stereo not given) | i | i | i | i | -1.8 | -9 | i | i | i
S=c1[nH]nc(-c2cccs2)n1/N=C/c1cn(-c2ccccc2)nc1-c1ccccc1 | i | i | i | i | 1.7 | -4 | i | i | i
O=C(c1ccc2oc(CCCc3ccccc3)nc2c1)N1CCCC1 | i | i | i | i | / | -6 | / | / | /
COc1ccc2cc(C(=O)C3CCCN(C(=O)c4cnn(C(C)C)c4)C3)ccc2c1 (stereo not given) | i | i | i | i | / | -9 | i | i | i
Cc1nc(NC(=O)c2ccccc2)sc1-c1csc(NCCc2ccccc2)n1 | i | -8.7* | i | i | / | -7 | 32%* | i | i
N#CCSc1nc2c(c(=O)n1Cc1ccco1)C1(CCCC1)Cc1ccccc1-2 | i | -14* | 6* | i | / | -4 | 54%* | i | 33%*
O=C1C(Cc2ccccc2)Nc2ncnc(N3CCN(c4ccccc4)CC3)c2N1Cc1ccc(Br)cc1 (stereo not given) | / | / | / | i | / | / | / | / | /
Cc1nc2ccccc2c2c1C(=O)NC2=O | i | i | i | / | -0.13 | -24 | / | / | /
COc1ccccc1CN(Cc1cc2cc(C)ccc2[nH]c1=O)Cc1nnnn1Cc1ccco1 | i | -8.7* | i | i | -1.2 | -7 | i | i | 36%*
COC(=O)c1ccc(C(=O)OC)c(NC(=O)COC(=O)CC2CC3CCC2C3)c1 (stereo not given) | i | -13* | i | -14* | -0.27 | -12 | 50%* | i | 29%*
CCOC(=O)C1=C(C)N=C2SC(C)C(=O)N2C1c1cccc(F)c1 (stereo not given) | i | -17* | 6* | i | / | -14 | 64%* | i | 60%*
Oc1c(Cl)cc(Cl)cc1/C=N/c1nc(-c2ccc(Cl)cc2)cs1 | i | i | i | i | -0.41 | 3 | / | / | /
CN1C(=O)NC(c2ccccc2[N+](=O)[O-])C2=C1CC(C)(C)CC2=O (stereo not given) | i | i | i | i | / | -6 | / | / | /
COc1ccccc1CNC(=O)c1cccc(-c2ccc(C)c3ccccc23)n1 | i | i | i | / | 0.015 | -6 | / | / | /
CC(=O)c1ccc(OCCCC(=O)Nc2cc(S(=O)(=O)N3CCCCC3)ccc2C)cc1 | / | / | / | i | / | / | / | / | /
O=C(NC1CCCCC1)NS(=O)(=O)c1ccc2c(c1)CCC2 | / | / | / | i | / | / | / | / | /
Cc1cccc(C(=O)NC(=S)Nc2ccc(Cc3ccncc3)cc2)c1 | i | i | i | i | 0.52 | -4 | i | i | i
CCOC(=O)c1cc(NCc2cccs2)ccc1N1CCOCC1 | i | i | i | i | -0.11 | -8 | / | / | /
CC1=C(C(=O)Nc2ccccc2C(=O)NC2CCC(C)CC2)SCCO1 (stereo not given) | i | i | i | i | / | -3 | / | / | /
Cc1c(C(=O)N2CCN(c3ncccn3)CC2)oc2c(Cl)cccc12 | i | i | i | i | / | -10 | / | / | /
COCC(=O)N1CCC(Oc2ccc(C(=O)N3CCN(C)C[C@@H]3C(C)C)cc2)CC1 | i | i | i | i | / | -9 | / | / | /
CCOc1ccc(OCC)c(NC(=O)CN2CCN(c3cccc(C)c3)CC2)c1 | i | i | i | i | -0.37 | -6 | / | / | /

Screens (PubChem)
